Data from PMC5598103 (Toxicology Reports, 2014).

Columns and labels:
[1] = target: T1, tissue non-specific alkaline phosphatase (TNAP) (Homo sapiens, UniProt P05186); test: Alkaline phosphatase inhibition, spectrophotometric p-NPP assay; assay type: biochemical; details: for Ki: read-out: Ki ± SEM TNAP, pH 9.5, p-NPP substrate, SEM of 3 experiments
T1 sequence (P05186 18-524): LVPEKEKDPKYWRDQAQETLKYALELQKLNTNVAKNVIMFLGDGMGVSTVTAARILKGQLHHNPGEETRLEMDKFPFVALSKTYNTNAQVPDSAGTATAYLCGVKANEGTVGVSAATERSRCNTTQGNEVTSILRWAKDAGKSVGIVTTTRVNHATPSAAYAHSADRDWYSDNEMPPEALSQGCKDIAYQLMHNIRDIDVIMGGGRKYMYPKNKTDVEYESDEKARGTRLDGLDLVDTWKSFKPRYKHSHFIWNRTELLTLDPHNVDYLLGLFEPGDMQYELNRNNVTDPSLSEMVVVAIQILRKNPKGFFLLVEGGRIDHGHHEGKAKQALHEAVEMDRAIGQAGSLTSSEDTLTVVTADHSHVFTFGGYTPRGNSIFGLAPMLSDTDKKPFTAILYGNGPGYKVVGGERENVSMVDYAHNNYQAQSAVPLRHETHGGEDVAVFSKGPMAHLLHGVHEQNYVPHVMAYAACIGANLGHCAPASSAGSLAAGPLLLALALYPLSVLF
Method in brief: (§1)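 Commercial enzyme (calf-intestinal CIAP; TNAP) diluted in pH 9.5 buffer of 50 mM Tris–HCl, 5 mM MgCl2, 0.1 mM ZnCl2 and 50% glycerol. Test compound was preincubated with enzyme in glycerol-free buffer at 37 °C for 10 min. 0.5 mM p-NPP solution was added, incubated 30 min, and p-nitrophenolate read at 405 nm. Screen at 0.1 mM used levamisole (TNAP) or L-phenylalanine (CIAP) as standards. Ki came from 3-fold serial dilutions, run in triplicate.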

vero cells = test: Cytotoxicity by sulforhodamine B; assay type: cell-based; details: for Percent inhibition ± SEM at 10 μM on vero cells: up to 48 h
Method in brief: (§2)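 HeLa or vero cells were grown in RPMI-1640 with 2 mM L-glutamine, penicillin/streptomycin and 10% FBS at 37 °C, 5% CO2. Cells were seeded at 10^4 per well for 24 h, then exposed to 10, 1 or 0.1 μM test compound for up to 48 h, with vincristine and medium controls. Cells were fixed with cold TCA for 1 h and stained 30 min with 0.4% SRB in 1% acetic acid. Dye was solubilised in 10 mM Tris base and read at 490 nm minus 630 nm. Three experiments were run, each in triplicate.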

HeLa cells = test: Cytotoxicity by sulforhodamine B; assay type: cell-based, human; details: for Percent inhibition ± SEM at 0.1 μM on Hela cells / Percent inhibition ± SEM at 1 μM on Hela cells / Percent inhibition ± SEM at 10 μM on Hela cells: up to 48 h
Method in brief: as §2

[2] = target: calf intestine alkaline phosphatase (CIAP); test: Alkaline phosphatase inhibition, spectrophotometric p-NPP assay; assay type: biochemical; details: read-out: Ki ± SEM CIAP; pH 9.5, p-NPP substrate, SEM of 3 experiments
Method in brief: as §1

Row | Compound | inhibition at 100 µM ([1]; read-out: Percent inhibition of TNAP) [%] | Ki [2] [nM] | Ki [1] [nM] | inhibition at 10 µM (vero cells; Chlorocebus sabaeus, Vero, 48 h, read-out: Percent inhibition ± SEM at 10 μM on vero cells) [%] | inhibition at 10 µM (HeLa cells; Homo sapiens, HeLa, 48 h, read-out: Percent inhibition ± SEM at 10 μM on Hela cells) [%] | Percent inhibition ± SEM at 10 μM on vero cells (vero cells) [%] | Percent inhibition ± SEM at 0.1 μM on Hela cells (HeLa cells) [%] | Percent inhibition ± SEM at 1 μM on Hela cells (HeLa cells) [%] | Percent inhibition ± SEM at 10 μM on Hela cells (HeLa cells) [%]
1 | c1ccc([C@H]2CN3CCSC3=N2)cc1 [Levamisole, reference compound] | 71 |  |  |  |  |  |  |  | 
2 | CC[C@]1(O)C[C@H]2CN(CCc3c([nH]c4ccccc34)[C@@](C(=O)OC)(c3cc4c(cc3OC)N(C=O)[C@H]3[C@@](O)(C(=O)OC)[C@H](OC(C)=O)[C@]5(CC)C=CCN6CC[C@]43[C@@H]65)C2)C1 [VCN, vincristine, reference compound] |  |  |  | 10 ± 4 | 72 ± 7 |  |  |  | 
3 | (NH4)14[NaP5W30O110]·31H2O |  | 921 ± 6 | 1110 ± 36 |  |  | 15 ± 6 | 54 ± 6 | 62 ± 13 | 74 ± 10

More lines, main results first:

Row | inhibition at 100 µM ([1]; read-out: Percent inhibition of TNAP) [%] | Ki [2] [nM] | Ki [1] [nM] | Compound | inhibition at 10 µM (vero cells; Chlorocebus sabaeus, Vero, 48 h, read-out: Percent inhibition ± SEM at 10 μM on vero cells) [%] | inhibition at 10 µM (HeLa cells; Homo sapiens, HeLa, 48 h, read-out: Percent inhibition ± SEM at 10 μM on Hela cells) [%] | Percent inhibition ± SEM at 10 μM on vero cells (vero cells) [%] | Percent inhibition ± SEM at 0.1 μM on Hela cells (HeLa cells) [%] | Percent inhibition ± SEM at 1 μM on Hela cells (HeLa cells) [%] | Percent inhibition ± SEM at 10 μM on Hela cells (HeLa cells) [%]
4 |  | 520 ± 13 | 45.4 ± 11.3 | Na6[TeW6O24]·22H2O |  |  | 16 ± 8 | 53 ± 12 | 62 ± 10 | 69 ± 10
5 |  | 79.1 ± 2.3 | 169 ± 21 | Na6[V10O28]·18H2O |  |  | 16 ± 3 | 49 ± 11 | 57 ± 13 | 66 ± 15
